Source: PubChem (several laboratories)
Hep lipid drop = modulators of hepatic lipid droplet formation. AML12 mouse hepatocytes, oleate lipid droplets, BODIPY imaging. inhibition, % at 6.5 µM. 240,000 compounds, 0.4% hits;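 active = lipid droplet intensity inhibited by at least 50%, with more than 500 cells counted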
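Assay system: AML12 hepatocytes (mouse) / Also added: 100 µM oleic acid challenge / Times: overnight treatment with compound plus oleate / Detection: high-content imaging of BODIPY-stained droplets and DAPI nuclei / Evaluation: % inhibition of lipid droplet signal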
SMARCA2 activ = activators of SMARCA2 function. MG213 cells, MMTV-luciferase reporter, dexamethasone, overnight. activation, % at 9.1 µM. 370,000 compounds, 1% hits; in the data active = activation above about 7.8%
Yeast superoxide = yeast age-related superoxide inhibition as caloric restriction mimetic | S. cerevisiae aged cells, superoxide DHE fluorescence; hits give low values | superoxide response (% of plate mean), % at 10 µM | 330,000 compounds, 0.18% hits;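 active = superoxide response under a set limit, about three screen SD below normal, cut at about 65% in these data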;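 also: yeast aged for seven days with compound at 30 °C before DHE staining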
AHR act = human AHR activation; P35869; AHR-responsive luciferase reporter cells, luminescence; activation, % at 5 µM; 320,000 compounds, 2.5% hits; AID 2796; in the data active = activation above about 47%
SR-BI DiI inh = blocks mouse SR-BI lipid uptake from DiI-HDL. 320,000 compounds, 0.96% hits. AID 488896. inhibition, % at 12.5 µM. ldlA[mSR-BI] CHO cells, DiI-HDL uptake fluorescence, 3 h. Q61009;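 active = mean replicate inhibition of at least 70% and a set share of replicates each scoring 70 or more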
Target sequence (Q61009 whole entry, looked up): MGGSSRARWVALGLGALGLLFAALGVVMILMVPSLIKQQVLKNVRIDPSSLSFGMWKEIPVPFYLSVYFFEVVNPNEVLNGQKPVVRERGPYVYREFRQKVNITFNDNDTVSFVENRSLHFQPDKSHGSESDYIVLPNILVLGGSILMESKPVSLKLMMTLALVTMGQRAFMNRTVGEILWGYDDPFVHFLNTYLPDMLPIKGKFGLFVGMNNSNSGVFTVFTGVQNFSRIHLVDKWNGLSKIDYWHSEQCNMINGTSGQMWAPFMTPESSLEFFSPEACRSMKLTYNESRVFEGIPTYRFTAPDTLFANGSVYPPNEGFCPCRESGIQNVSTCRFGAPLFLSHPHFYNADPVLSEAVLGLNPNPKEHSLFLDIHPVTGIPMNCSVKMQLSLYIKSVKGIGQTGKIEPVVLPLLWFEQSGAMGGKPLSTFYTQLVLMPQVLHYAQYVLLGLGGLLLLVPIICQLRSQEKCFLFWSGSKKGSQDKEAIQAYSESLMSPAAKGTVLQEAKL
SR-BI uptake up = SR-BI HDL lipid transfer activation; activation, % at 12.5 µM; 320,000 compounds, 0.096% hits; CHO ldlA[mSR-BI] cells, DiI-HDL uptake fluorescence, 3 h; 100 = double the neutral-control signal;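 active = mean replicate activation of at least 60% and every replicate at or above 60%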
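System: CHO ldlA[mSR-BI] cells / Medium: HEPES-buffered (25 mM, pH 7.4) F12 plus 0.5% BSA / Probe or stimulus: labelled HDL, 10 µg/mL / Doses: single compound concentration, delivered by pin transfer / Schedule: 3 h, 37 °C / Measured by: DiI fluorescence, bottom read / Measure: cell-associated DiI fluorescence as measure of HDL uptake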
SMARCA2 conf = SMARCA2 activation, confirmation screen | shares compounds with SMARCA2 activ | MG213 cells, MMTV-luciferase with dexamethasone, luminescence, overnight; MG213 cells expressing E1A, Rb sequestered; DMSO wells 0%, reference activator 100% | activation, % at 9.1 µM | 3,500 compounds, 30% hits;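 active = activation above its plate's cutoff, the mean activation of tested wells plus 3 SD, cut at about 7.9% in these data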
GAL4-VP16 Luc = activates GAL4-VP16 luciferase, flagging SMARCA2 activator hits. activation, % at 9.1 µM. HEK293 GAL4-VP16 pG5luc reporter, luciferase luminescence; scaled: DMSO wells 0%, SAHA wells 100%. shares compounds with SMARCA2 activ. 3,500 compounds, 41% hits. AID 686939;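 active = activation above the solvent-only control well mean plus 3 SD, averaged across control plates, cut at about 5.2% in these data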
Numbers stand for hits; n = inactive; u = inconclusive; x = no result shown. Compounds with a hit are over-represented: about 4.3% of the library has one in this group of screens.

SMILES | Hep lipid drop | SMARCA2 activ | Yeast superoxide | AHR act | SR-BI DiI inh | SR-BI uptake up | SMARCA2 conf | GAL4-VP16 Luc
CCC(C)NC(=O)c1c(N)n(/N=C/c2ccccn2)c2nc3ccccc3nc12 (stereo unspecified) | x | n | n | n | n | n | x | x
CC(C)C(=O)Nc1ccc(C=C2C=Cc3ccccc32)cc1 | x | n | x | x | x | x | x | x
CCn1c2ccccc2c2cc(NC(=O)COC(=O)c3cc(F)ccc3C)ccc21 | x | n | x | x | x | x | x | x
CCOc1ccc(C(=O)n2cc(C(=O)OC)c3ccccc32)cc1 | n | n | n | n | n | n | x | x
O=C1c2ccccc2C(=O)N1CSc1nnc2c3ccccc3n(CCc3ccccc3)c2n1 | n | x | n | n | n | n | x | x
Oc1[nH]c2ccccc2c1N=Nc1ccccc1 | n | n | n | n | n | n | x | x
Cc1ccc(C(=O)N2CCC[C@@H]2C(=O)N2CCC[C@H]2C(=O)NCc2ccccc2)cc1 | x | n | x | x | x | x | x | x
O=C1CCCCC1Sc1nnc(Nc2ccccc2)s1 (stereo unspecified) | n | 8.8 | n | n | n | n | n | 7.7
N/C(=N\OC(=O)c1cccc(Br)c1)c1ccncc1 | n | 8.0 | n | 53 | n | n | n | 7.4
O=C(NC1CC1)c1cccc(NC(=O)C2CCCCC2)c1 | x | 8.1 | x | x | n | n | n | n
COc1ccc(-c2csc(Nc3cccc(C)n3)n2)cc1C | n | n | n | x | n | n | x | x
CC1=C/C(=N\NC(=S)Nc2cccnc2)CC(C)(C)C1 | n | 8.1 | x | x | n | n | n | 21
CC(C)(C)c1nnc(NC(=O)c2ccc3c(c2)OCO3)s1 | n | 10 | n | n | n | n | 8.4 | 6.4
O=c1c(-c2ccc(F)cc2)coc2cc(O)ccc12 | x | 12 | n | n | n | n | n | 11
COc1ccc(Cn2cc(COC(=O)Nc3ccc(F)cc3)nn2)cc1 | x | n | x | x | x | x | x | x
Clc1cccc(-c2csc(Nc3cccnc3)n2)c1 | n | n | n | n | n | n | x | x
COc1ccccc1/C=C/C(=O)OCC(=O)Nc1ccc(Cl)cn1 | n | 8.9 | n | n | n | n | 11 | n
C=CCNc1nc(NCc2ccc(N(C)C)cc2)c2sc(-c3ccccc3)cc2n1 | x | 10 | x | x | x | x | 11 | 11
COc1cc(/C=N/Nc2ccccc2)ccc1OC(=O)c1cccs1 | n | 9.7 | n | n | x | x | n | n
CC1=C[C@@H]2[C@H]3C(=O)N(Cc4ccccc4)C(=O)[C@H]3[C@@H]1[C@@H]1O[C@@]3(C(=O)N(C)c4ccccc43)C3=C(CCCC3=O)N21 | x | n | x | x | x | x | x | x
Cc1ccc(C(=O)N2CCN(c3ncccn3)CC2)o1 | x | n | n | n | n | n | x | x
O=C1NC(=O)/C(=C\c2ccc(O)cc2O)S1 | n | 13 | n | n | n | n | n | n
COc1cccc2oc3ccc(C#Cc4ccccn4)cc3c(=O)c12 | n | 10.4 | n | n | n | n | n | 10.3
CC(/C=C/c1ccc2c(c1)OCO2)=N\NC(=O)c1ccccc1 | n | n | n | n | n | n | x | x
Cc1cccn2c(=O)c3cc(C(=O)NC4CCCC4)c(=N)n(C4CCCCC4)c3nc12 | n | 8.2 | n | n | x | x | 8.3 | n
SMILES | Hep lipid drop | SMARCA2 activ | Yeast superoxide | AHR act | SR-BI DiI inh | SR-BI uptake up | SMARCA2 conf | GAL4-VP16 Luc
CCNC(=S)N/N=C/c1cc(C)n(-c2ccc(Cl)cc2)c1C | n | n | n | n | n | n | x | x
COc1cccc(/C=C/C(=O)NNC(=O)c2ccccc2)c1OC | x | n | n | n | n | n | x | x
O=C1CC(c2ccc(S(=O)(=O)NC3CC3)cc2)CN1 (stereo unspecified) | x | n | n | n | n | n | x | x
Cc1cc(=O)oc(C)c1C(=O)NNC(=O)C1(C)CC1Br (stereo unspecified) | n | 8.9 | n | n | n | n | n | n
NC1=[N+](Cc2ccccc2)C[C@H]2C(=C3CCCC[C@H]3n3c(=O)n(-c4ccccc4)c(=O)n32)N1 | x | n | x | x | x | x | x | x
CCCC(=O)Nc1ccc(Cl)c(NC(=O)c2ccco2)c1 | n | n | n | n | n | n | x | x
Cc1nn(-c2cccc(C(F)(F)F)c2)c(Cl)c1/C=N/Nc1cccc(C(=O)O)c1 | n | 12 | n | n | n | n | 10 | 16
N#CCS(=O)(=O)c1cccc[n+]1[O-] | x | 8.8 | x | x | x | x | n | n
Cc1ccccc1CN1CCNC(=O)C1CC(=O)NC1CCCCCCC1 (stereo unspecified) | n | n | n | n | n | n | x | x
c1ccc(-c2csc(CN3CCCCC3)n2)cc1 | x | 14 | x | x | n | n | 8.1 | 15
COc1ccc(C(=O)Nc2cccc(OC(=O)c3ccc(C)c(C)c3)c2)cc1 | x | n | n | n | n | n | x | x
CCCC[C@H]1C2CC(OC(=O)Nc3ccccc3C(F)(F)F)C(C2)[C@H]2CCCCN21 (stereo partly specified) | x | n | x | x | x | x | x | x
CCCNc1ccc(C(=O)OCC)cc1[N+](=O)[O-] | n | 9.3 | n | n | n | n | 8.4 | n
Nc1c(C(=O)N2CCCCC2)sc2nc3c(cc12)CCCC3 | n | n | n | n | x | x | x | x
N=c1c2ccccc2nc2n1CCCCCCC2 | x | 9.0 | x | x | x | x | n | n
CCOC(=O)C(=O)Nc1ccccc1C(=O)Nc1ccc(OC)cc1 | n | 9.1 | n | n | n | n | n | n
COC(=O)C1=C(C)N(Cc2cccc(C(F)(F)F)c2)C(=NCc2cc(OC)c(OC)c(OC)c2)NC1c1cccc(F)c1 (stereo unspecified) | x | n | x | x | x | x | x | x
COc1ccc(OC)c(/C=C/c2ccc3cccc(O)c3n2)c1 | u | 9.1 | n | n | n | n | n | 13.3
CCOC(=O)Nc1ccc2c(c1)C(=NNC(=S)NC)c1ccccc1-2 | x | 9.8 | x | x | x | x | 16 | 8.4
Cc1ccsc1/C=C/c1ccc2cccc(O)c2n1 | n | 13.0 | n | 93.9 | n | n | n | 19.1
O=C(CC(=O)Nc1ccccc1[N+](=O)[O-])Nc1ccccc1[N+](=O)[O-] | n | n | n | n | n | n | x | x
COc1ccc(C2=NN(S(C)(=O)=O)C(c3cccs3)C2)cc1 (stereo unspecified) | n | 10 | n | n | n | n | 8.1 | 6.5
O=S(=O)(Cc1noc(-c2ccccc2Cl)n1)c1ccccn1 | n | 16.2 | n | n | n | n | n | 9.3
CC(CN(C)C)CN1c2ccccc2CCc2ccccc21 (stereo unspecified) | n | 8.2 | n | n | n | n | n | n
CCOC(CN=c1nc(N(C)C)ss1)OCC | x | 14 | x | x | n | n | n | 5.7
C=CCn1c(SCC(=O)Nc2ccccc2OCC)nnc1-c1ccc(C(C)(C)C)cc1 | x | n | x | x | x | x | x | x
Cc1cc(-c2ccccc2)nc(N/N=C/c2ccc(O)cc2O)n1 | n | n | n | n | u | n | x | x
